In general, CC50 refers to the concentration that lowers cell viability or growth by half. As a reminder, the IC50 is the concentration that inhibits the measured activity by half.

For 16 compounds, CC50 and IC50 results are on record in ChEMBL document CHEMBL3108673, “Computation-guided discovery of influenza endonuclease inhibitors” (ACS Med Chem Lett, 2014).

Series [1] deals with MDCK. The experiment in a line: Cytotoxicity against MDCK cells after 48 hrs by methylene blue dye-based spectroscopy relative to control. Format: cell-based, Canis lupus familiaris. To be noted: dog. An outline of the steps: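 MDCK cells. CC50 is the compound concentration that kills half of the cell population.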
The nature of series [2]: Inhibition of influenza A virus H1N1 endonuclease N-terminal domain of PA-subunit expressed in Escherichia coli BL21(DE3) using FAM-AAT CGC AGG CAG CAC TC-TAM as substrate by FRET assay. An outline of the steps: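 Recombinant PA_N construct from pH1N1 2009 influenza in a FRET read-out of endonuclease cleavage. Compounds were first screened at 200 μM, then run in dose-response to derive IC50.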

The subject of series [3] is Influenza A virus. The experiment in a line: Antiviral activity against Influenza A virus (A/Puerto Rico/8/1934(H1N1)) infected in MDCK cells assessed as inhibition of virus-induced cytopathic effect after 48 hrs by CellTitre-Glo assay. Format: functional, organism-based. An outline of the steps:
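MDCK cells infected with PR8 H1N1. IC50 is the compound concentration at which half of the infected cells survive. Only compounds with CC50 above 50 μM in MDCK cells were tested.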
On the technique in general: Cytopathic effects are the visible damage that an infection or toxin causes in cultured cells.

[4] abbreviates: Influenza A virus, A/Puerto Rico/8/1934(H1N1), MDCK, 48 h, read-out: IC50.

Some results are limits rather than exact numbers.

With `O=C(N/N=C\c1cccc(Cl)c1Cl)c1ccc(O)c(O)c1`, the cytotoxic concentration (CC50) in series [1] (read-out: CC50) was 6.8 µM. It took 0.7 µM to reach half-maximal inhibition in series [2] (IC50).
As to `O=C(N/N=C\c1ccc(/C=N/NC(=O)c2ccc(O)c(O)c2)cc1)c1ccc(O)c(O)c1`, the IC50 entry was “ND(Insoluble)” in series [3] (mdck) and 23 µM in series [2]. Further, in series [1], the CC50 entry is “ND(Insoluble)”.
As for `C/C(=N/NC(=O)c1ccc(O)c(O)c1)c1ccc(C)cc1`, the figures for the IC50 in series [3] (setting [4]) and in series [2] were more than 50 µM and 2.1 µM, respectively. Further, the CC50 in series [1] (read-out: CC50) was more than 50 µM.
`O=C1CC2(CCCCC2)Oc2c1ccc(O)c2O`: the IC50 is more than 100 µM in series [3] (setting [4]) and 8 µM in series [2]. In addition, in series [1] (read-out: CC50), the 50% cytotoxic concentration (CC50) is more than 100 µM.
For the compound `COc1ccccc1N1CCN(/N=C/c2ccc(O)c(O)c2)CC1`, the CC50 in series [1] (read-out: CC50) came out at 13 µM. Moreover, inhibition in series [2] was half-maximal at 2 µM (IC50).
`O=C(Cc1ccccc1)c1ccc(O)c(O)c1O`: the CC50 in series [1] (read-out: CC50) is 18.1 µM. This compound also had a half-inhibitory concentration (IC50) in series [2] of 1.5 µM.
`COc1ccc(NC(=O)/C(O)=C/C(=O)c2ccc(C)cc2)cc1`: the IC50 was more than 50 µM in series [3] (setting [4]) and 0.6 µM in series [2]. Moreover, in series [1] (read-out: CC50), the CC50 was more than 50 µM.
In the case of `O=C(/C=C(O)/C(O)=C/C(=O)c1ccc(Cl)cc1)c1ccc(Cl)cc1`, the half-maximal inhibitory concentration (IC50) in series [3] (setting [4]) was more than 50 µM; in series [2], 11.7 µM. Moreover, the cytotoxic concentration (CC50) in series [1] (read-out: CC50) was more than 100 µM.
Regarding `COc1ccc(NC(=O)/C(O)=C/C(=O)c2ccc(Cl)cc2)cc1`, the results for the IC50 in series [3] (setting [4]) and in series [2] were more than 50 µM and 0.74 µM, respectively. The CC50 in series [1] (read-out: CC50) is more than 100 µM.
`O=C(N/N=C\c1ccccc1Cl)c1cc(O)c(O)c(O)c1`: the IC50 in series [3] (setting [4]) was 18 µM; in series [2], 14 µM. In addition, the CC50 in series [1] (read-out: CC50) is more than 100 µM.
The like results for `CC(=O)N1CCC2(CC1)CC(=O)c1ccc(O)c(O)c1O2` were, in that order, more than 100 µM, 46 µM and more than 100 µM.
For the compound `O=C(/N=C1/C(=O)Nc2ccc(Br)cc21)/C(O)=C/C(=O)c1ccc(Cl)cc1`, the CC50 in series [1] (read-out: CC50) was more than 50 µM. Also, in series [2], it took 23 µM to reach half-maximal inhibition (IC50).
Turning to `Cc1ccccc1/C=N\NC(=O)c1ccc(O)c(O)c1`, the concentration for half-maximal inhibition (IC50) in series [3] (setting [4]) was more than 50 µM; in series [2], 1.9 µM. Also, the half-maximal cytotoxic concentration (CC50) in series [1] (read-out: CC50) was more than 50 µM.
Take `Cc1ccccc1CC(=O)c1ccc(O)c(O)c1O`: the CC50 in series [1] (read-out: CC50) turned out to be 21 µM. For the same compound, it took 11 µM to reach half-maximal inhibition in series [2] (IC50).
With `O=C(Cc1ccccc1Cl)c1ccc(O)c(O)c1O`, the IC50 is more than 50 µM in series [3] (setting [4]) and 5 µM in series [2]. Besides, the 50% cytotoxic concentration (CC50) in series [1] (read-out: CC50) was more than 50 µM.
`Cc1ccc(C(=O)/C=C(O)/C(O)=C/C(=O)c2ccc(C)cc2)cc1`: the 50% inhibitory concentration (IC50) in series [3] (setting [4]) is 23 µM; in series [2] it was 6 µM. The CC50 in series [1] (read-out: CC50) was more than 50 µM.
